# Test results reported in ChEMBL document CHEMBL1129299, “Synthesis and antitumor evaluation of a highly potent cytotoxic DNA cross-linking polyamine analogue, 1,12-diaziridinyl-4,9-diazadodecane” (1996).
# Columns and labels:
# [1] = system: Mus musculus; assay: In vivo antitumor studies were carried out on mice bearing L1210 murine leukemia cells, by administering intravenously the compound dose of 2.7 mg/kg on days 1,2; format: functional; settings: route intravenous
# In short: (§1)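 Female CD2F1 mice (12-week-old, five per group) given 1 × 10^5 L1210 ascites cells ip on day 0; cells were first passaged ip in DBA/2 mice. From day 1, freshly made drug in 25 mM sodium phosphate pH 7.4 was given iv by tail vein at 0.01 mL/g. Mean survival days were compared with untreated mice by ANOVA and Newman-Keuls.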
# [2] = system: Mus musculus; assay: In vivo antitumor studies were carried out on mice bearing L1210 murine leukemia cells, by administering intravenously the compound dose of 2.7 mg/kg on days 1; format: functional; settings: route intravenous; in short: as §1
# [3] = system: Mus musculus; assay: Percent increase in life span was calculated by administering intravenously the compound dose of 4.0 mg/kg on days 1,5 and 9.; format: functional; settings: route intravenous
# In short: (§2)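 CD2F1 female mice bore ip L1210 (1 × 10^5 cells/mouse, day 0). Tail-vein iv dosing in 25 mM phosphate buffer pH 7.4 began on day 1. Percent increase in life span was calculated as (T − C)/C × 100, with T and C the median days of death for the treated and untreated groups.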
# [4] = system: Mus musculus; assay: Net log cell kill is an estimate of the number of cells that are killed by the compound was calculated at dose of 1.8 mg/kg on days 1; format: functional
# In short: (§3)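 Net log cell kill in female CD2F1 mice given ip L1210 (1 × 10^5 cells, day 0) and iv tail-vein drug from day 1. It was calculated from treated-minus-control median day of death, less treatment duration, relative to tumor doubling time. Doubling time came from median days of death in titration groups of 10 mice implanted with 1 × 10^4 to 1 × 10^6 cells.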
# [5] = system: Mus musculus; assay: In vivo antitumor studies were carried out on mice bearing L1210 murine leukemia cells, by administering intravenously the compound dose of 4.0 mg/kg on days 1,8; format: functional; settings: route intravenous; in short: as §1
# [6] = system: Mus musculus; assay: In vivo antitumor studies were carried out on mice bearing L1210 murine leukemia cells, by administering intravenously the compound dose of 4.0 mg/kg on days 1,5 and 9.; format: functional; settings: route intravenous; in short: as §1
# [7] = system: Mus musculus; assay: In vivo antitumor studies were carried out on mice bearing L1210 murine leukemia cells, by administering intravenously the compound dose of 1.8 mg/kg on days 1,5 and 9.; format: functional; settings: route intravenous; in short: as §1
# [8] = system: Mus musculus; assay: In vivo antitumor studies were carried out on mice bearing L1210 murine leukemia cells, by administering intravenously the compound dose of 6.0 mg/kg on days 1; format: functional; settings: route intravenous; in short: as §1
# [9] = system: Mus musculus; assay: Percent increase in life span was calculated by administering intravenously the compound dose of 2.7 mg/kg on days 1,2; format: functional; settings: route intravenous; in short: as §2
# [10] = system: Mus musculus; assay: Percent increase in life span was calculated by administering intravenously the compound dose of 2.7 mg/kg on days 1,5 and 9.; format: functional; settings: route intravenous; in short: as §2
# [11] = system: Mus musculus; assay: In vivo antitumor studies were carried out on mice bearing L1210 murine leukemia cells, by administering intravenously the compound dose of 1.8 mg/kg on days 1,8; format: functional; settings: route intravenous; in short: as §1
# [12] = system: Mus musculus; assay: Percent increase in life span was calculated by administering intravenously the compound dose of 4.0 mg/kg on days 1,8; format: functional; settings: route intravenous; in short: as §2
# [13] = system: Mus musculus; assay: Net log cell kill is an estimate of the number of cells that are killed by the compound was calculated at dose of 2.7 mg/kg on days 1,5,9; format: functional; in short: as §3
# [14] = system: Mus musculus; assay: Percent increase in life span was calculated by administering intravenously the compound dose of 2.7 mg/kg on days 1,8; format: functional; settings: route intravenous; in short: as §2
# [15] = system: Mus musculus; assay: Net log cell kill is an estimate of the number of cells that are killed by the compound was calculated at dose of 2.7 mg/kg on days 1; format: functional; in short: as §3
# [16] = system: Mus musculus; assay: Net log cell kill is an estimate of the number of cells that are killed by the compound was calculated at dose of 1.8 mg/kg on days 1,2; format: functional; in short: as §3
# [17] = system: Mus musculus; assay: In vivo antitumor studies were carried out on mice bearing L1210 murine leukemia cells, by administering intravenously the compound dose of 4.0 mg/kg on days 1,2; format: functional; settings: route intravenous; in short: as §1
# [18] = system: Mus musculus; assay: Percent increase in life span was calculated by administering intravenously the compound dose of 1.8 mg/kg on days 1,8; format: functional; settings: route intravenous; in short: as §2
# [19] = system: Mus musculus; assay: Percent increase in life span was calculated by administering intravenously the compound dose of 1.8 mg/kg on days 1,2; format: functional; settings: route intravenous; in short: as §2
# [20] = system: Mus musculus; assay: Net log cell kill is an estimate of the number of cells that are killed by the compound was calculated at dose of 2.7 mg/kg on days 1,2; format: functional; in short: as §3
# [21] = system: Mus musculus; assay: Percent increase in life span was calculated by administering intravenously the compound dose of 1.8 mg/kg on days 1; format: functional; settings: route intravenous; in short: as §2
# [22] = system: Mus musculus; assay: Percent increase in life span was calculated by administering intravenously the compound dose of 4.0 mg/kg on days 1; format: functional; settings: route intravenous; in short: as §2
# [23] = system: Mus musculus; assay: In vivo antitumor studies were carried out on mice bearing L1210 murine leukemia cells, by administering intravenously the compound dose of 1.8 mg/kg on days 1,2; format: functional; settings: route intravenous; in short: as §1
# [24] = system: Mus musculus; assay: In vivo antitumor studies were carried out on mice bearing L1210 murine leukemia cells, by administering intravenously the compound dose of 2.7 mg/kg on days 1,5 and 9.; format: functional; settings: route intravenous; in short: as §1
# [25] = system: Mus musculus; assay: In vivo antitumor studies were carried out on mice bearing L1210 murine leukemia cells, by administering intravenously the compound dose of 4.0 mg/kg on days 1; format: functional; settings: route intravenous; in short: as §1
# [26] = system: Mus musculus; assay: Net log cell kill is an estimate of the number of cells that are killed by the compound was calculated at dose of 2.7 mg/kg on days 1,8; format: functional; in short: as §3
# [27] = system: Mus musculus; assay: Percent increase in life span was calculated by administering intravenously the compound dose of 2.7 mg/kg on days 1; format: functional; settings: route intravenous; in short: as §2
# [28] = system: Mus musculus; assay: Net log cell kill is an estimate of the number of cells that are killed by the compound was calculated at dose of 4.0 mg/kg on days 1,8; format: functional; in short: as §3
# [29] = system: Mus musculus; assay: Net log cell kill is an estimate of the number of cells that are killed by the compound was calculated at dose of 1.8 mg/kg on days 1,5,9; format: functional; in short: as §3
# [30] = system: Mus musculus; assay: Percent increase in life span was calculated by administering intravenously the compound dose of 1.8 mg/kg on days 1,5 and 9.; format: functional; settings: route intravenous; in short: as §2
# [31] = system: Mus musculus; assay: In vivo antitumor studies were carried out on mice bearing L1210 murine leukemia cells, by administering intravenously the compound dose of 2.7 mg/kg on days 1,8; format: functional; settings: route intravenous; in short: as §1
# [32] = system: Mus musculus; assay: In vivo antitumor studies were carried out on mice bearing L1210 murine leukemia cells, by administering intravenously the compound dose of 1.8 mg/kg on days 1; format: functional; settings: route intravenous; in short: as §1
# [33] = system: Mus musculus; assay: Net log cell kill is an estimate of the number of cells that are killed by the compound was calculated at dose of 4.0 mg/kg on days 1; format: functional; in short: as §3
# [34] = system: Mus musculus; assay: In vivo antitumor studies were carried out on mice bearing L1210 murine leukemia cells, by administering intraperitoneally the compound dose of 10 mg/kg on days 1,5 and 9.; settings: route intraperitoneal
# [35] = system: Mus musculus; assay: Net log cell kill is an estimate of the number of cells that are killed by the compound was calculated at dose of 10 mg/kg on days 1,5,9; format: functional
# [36] = system: Mus musculus; assay: Percent increase in life span was calculated by administering intraperitoneally the compound dose of 10 mg/kg on days 1,5 and 9.; settings: ip
structure (smiles),measurement,setting,value
C(CCNCCCN1CC1)CNCCCN1CC1,Mean survival,[1],13.2 days
same,Mean survival,[2],10.4 days
same,ILS at 4 mg/kg,[3],14%
same,NLCK,[4],4
same,Mean survival,[5],17.2 days
same,Mean survival,[6],11 days
same,Mean survival,[7],17.4 days
same,Mean survival,[8],6.8 days
same,ILS at 2.7 mg/kg,[9],100%
same,ILS at 2.7 mg/kg,[10],171%
same,Mean survival,[11],12.6 days
same,ILS at 4 mg/kg,[12],157%
same,NLCK,[13],4
same,ILS at 2.7 mg/kg,[14],129%
same,NLCK,[15],3
same,NLCK,[16],6
same,Mean survival,[17],5.4 days
same,ILS at 1.8 mg/kg,[18],86%
same,ILS at 1.8 mg/kg,[19],100%
same,NLCK,[20],6
same,ILS at 1.8 mg/kg,[21],57%
same,ILS at 4 mg/kg,[22],57%
same,Mean survival,[23],14.8 days
same,Mean survival,[24],18.8 days
same,Life span,[25],11 days
same,NLCK,[26],2
same,ILS at 2.7 mg/kg,[27],42%
same,NLCK,[28],4
same,NLCK,[29],2
same,ILS at 1.8 mg/kg,[30],143%
same,Mean survival,[31],15.2 days
same,Mean survival,[32],10.8 days
same,NLCK,[33],4
S=P(N1CC1)(N1CC1)N1CC1 [THIOTEPA],Mean survival,[34],15.3 days
same,NLCK,[35],1
same,ILS at 10 mg/kg,[36],114%
